Results as given in ChEMBL document CHEMBL3526146, “In vitro and in vivo metabolism and pharmacokinetics of BMS-562086, a potent and orally bioavailable corticotropin-releasing factor-1 receptor antagonist” (Drug Metab Dispos, 2012).

Key:
[1] = Drug metabolism in mouse hepatocytes assessed as DPH-124921 metabolite level at 25 uM after 3 hrs by LC-MS/MS analysis; type: ADME, cell-based, Hepatocyte
Method in brief: (§1)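 Hepatocytes checked for viability by trypan blue exclusion, then diluted in Krebs-Henseleit buffer to 1.0 × 10^6 cells/ml. Incubated in duplicate with 25 µM compound at 37°C for 3 h on an orbital shaker (80 rpm) under 95/5 O2/CO2. Negative control had no cells. Stopped with ice-cold acetonitrile, sonicated, centrifuged; supernatant analysed by LC/MS/MS.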

Liver microsome [2] = test: Drug metabolism in human liver microsomes at 100 uM after 1 hr in presence of NADPH; type: ADME
Method in brief: (§2)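 Liver microsomes (1 mg/ml protein) in 100 mM phosphate buffer with 100 µM test compound. Reaction started by adding NADPH (1 mM), then run at 37°C for 1 h in a shaking water bath, in duplicate. Controls lacked microsomal protein or NADPH; 7-ethoxycoumarin (100 µM) was the positive control. Metabolites identified by LC/MS/MS.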

Hepatocyte [3] = test: Detection of compound level in human cryopreserved hepatocytes treated with 25 uM of BMS-562086 after 3 hrs by LC-MS/MS analysis; type: ADME, cell-based
Method in brief: (§3)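 Mouse, rat, dog, monkey and human hepatocytes (trypan blue viability checked) at 1.0×10^6 cells/ml in Krebs-Henseleit buffer were incubated with 25 µM compound, in duplicate. Conditions were 37°C, 95/5 O2/CO2, orbital shaking, 3 h. 7-Ethoxycoumarin and 7-hydroxycoumarin (100 µM) served as positive controls, with a cell-free negative control. Reactions were quenched with ice-cold acetonitrile, then sonicated and centrifuged; supernatants were analysed by LC/MS/MS.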

Liver microsome [4] = test: Drug metabolism in dog liver microsomes assessed as BMS-572273 metabolite level at 100 uM after 1 hr in presence of NADPH; type: ADME, Canis lupus familiaris
Method in brief: (§4)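 Mouse, rat, dog, monkey and human liver microsomes (1 mg/ml protein) were incubated with 100 µM compound in 100 mM phosphate buffer. Reactions were started with 1 mM NADPH and run 1 h at 37°C in duplicate. Controls lacked protein or NADPH, plus a 7-ethoxycoumarin (100 µM) positive control. Metabolites were identified by LC/MS/MS.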

[5] = Drug metabolism in cynomolgus monkey liver microsomes assessed as DPH-124921 metabolite level at 100 uM after 1 hr in presence of NADPH; type: ADME, Macaca fascicularis; method in brief: as §4
Liver microsome [6] = test: Detection of compound level in beagle dog liver microsomes treated with 100 uM of BMS-562086 after 1 hr by LC-MS/MS analysis
[7] = Drug metabolism in beagle dog hepatocytes assessed as DPH-123554 metabolite level at 25 uM after 3 hrs by LC-MS/MS analysis; type: ADME, cell-based, Canis lupus familiaris, Hepatocyte; method in brief: as §3
[8] = Drug metabolism in mouse hepatocytes assessed as DPH-123554 metabolite level at 25 uM after 3 hrs by LC-MS/MS analysis; type: ADME, cell-based, Hepatocyte; method in brief: as §1
[9] = Drug metabolism in beagle dog hepatocytes at 25 uM after 3 hrs by LC-MS/MS analysis; type: ADME, cell-based, Canis lupus familiaris, Hepatocyte; method in brief: as §3
Hepatocyte [10] = test: Detection of compound level in mouse hepatocytes treated with 25 uM of BMS-562086 after 3 hrs by LC-MS/MS analysis; type: ADME, cell-based; method in brief: as §3
Liver microsome [11] = test: Detection of compound level in rat liver microsomes treated with 100 uM of BMS-562086 after 1 hr by LC-MS/MS analysis
[12] = Drug metabolism in beagle dog hepatocytes assessed as BMS-572273 metabolite level at 25 uM after 3 hrs by LC-MS/MS analysis; type: ADME, cell-based, Canis lupus familiaris, Hepatocyte; method in brief: as §3
[13] = Drug metabolism in rat hepatocytes at 25 uM after 3 hrs by LC-MS/MS analysis; type: ADME, cell-based, Hepatocyte; method in brief: as §1
[14] = Drug metabolism in cynomolgus monkey liver microsomes assessed as DPH-123554 metabolite level at 100 uM after 1 hr in presence of NADPH; type: ADME, Macaca fascicularis; method in brief: as §4
Liver microsome [15] = test: Drug metabolism in human liver microsomes assessed as DPH-124921 metabolite level at 100 uM after 1 hr in presence of NADPH; type: ADME; method in brief: as §2
Liver microsome [16] = test: Drug metabolism in dog liver microsomes at 100 uM after 1 hr in presence of NADPH; type: ADME, Canis lupus familiaris; method in brief: as §2
[17] = Detection of compound level in cynomolgus monkey liver microsomes treated with 100 uM of BMS-562086 after 1 hr by LC-MS/MS analysis
[18] = Drug metabolism in human cryopreserved hepatocytes assessed as BMS-572273 metabolite level at 25 uM after 3 hrs by LC-MS/MS analysis; type: ADME, cell-based, Hepatocyte; method in brief: as §1
[19] = Drug metabolism in human cryopreserved hepatocytes assessed as DPH-123554 metabolite level at 25 uM after 3 hrs by LC-MS/MS analysis; type: ADME, cell-based, Hepatocyte; method in brief: as §1
Liver microsome [20] = test: Drug metabolism in beagle dog liver microsomes assessed as DPH-123554 metabolite level at 100 uM after 1 hr in presence of NADPH; type: ADME, Canis lupus familiaris; method in brief: as §4
[21] = Detection of compound level in cynomolgus monkey cryopreserved hepatocytes treated with 25 uM of BMS-562086 after 3 hrs by LC-MS/MS analysis; type: ADME, cell-based, Macaca fascicularis, Hepatocyte; method in brief: as §3
Liver microsome [22] = test: Drug metabolism in rat liver microsomes assessed as BMS-572273 metabolite level at 100 uM after 1 hr in presence of NADPH; type: ADME; method in brief: as §2
Liver microsome [23] = test: Drug metabolism in human liver microsomes assessed as BMS-572273 metabolite level at 100 uM after 1 hr in presence of NADPH; type: ADME; method in brief: as §2
[24] = Detection of compound level in beagle dog hepatocytes treated with 25 uM of BMS-562086 after 3 hrs by LC-MS/MS analysis; type: ADME, cell-based, Canis lupus familiaris, Hepatocyte; method in brief: as §3
[25] = Drug metabolism in cynomolgus monkey cryopreserved hepatocytes assessed as DPH-124921 metabolite level at 25 uM after 3 hrs by LC-MS/MS analysis; type: ADME, cell-based, Macaca fascicularis, Hepatocyte; method in brief: as §3
[26] = Drug metabolism in cynomolgus monkey cryopreserved hepatocytes assessed as BMS-572273 metabolite level at 25 uM after 3 hrs by LC-MS/MS analysis; type: ADME, cell-based, Macaca fascicularis, Hepatocyte; method in brief: as §3
Liver microsome [27] = test: Drug metabolism in rat liver microsomes assessed as DPH-123554 metabolite level at 100 uM after 1 hr in presence of NADPH; type: ADME; method in brief: as §2
[28] = Drug metabolism in rat hepatocytes assessed as DPH-124921 metabolite level at 25 uM after 3 hrs by LC-MS/MS analysis; type: ADME, cell-based, Hepatocyte; method in brief: as §1
[29] = Detection of compound level in mouse liver microsomes treated with BMS-562086 by LC-MS/MS analysis
[30] = Drug metabolism in mouse hepatocytes assessed as BMS-572273 metabolite level at 25 uM after 3 hrs by LC-MS/MS analysis; type: ADME, cell-based, Hepatocyte; method in brief: as §1
[31] = Drug metabolism in cynomolgus monkey cryopreserved hepatocytes at 25 uM after 3 hrs by LC-MS/MS analysis; type: ADME, cell-based, Macaca fascicularis, Hepatocyte; method in brief: as §3
[32] = Drug metabolism in mouse liver microsomes at 100 uM after 1 hr in presence of NADPH; type: ADME; method in brief: as §2
[33] = Drug metabolism in human cryopreserved hepatocytes at 25 uM after 3 hrs by LC-MS/MS analysis; type: ADME, cell-based, Hepatocyte; method in brief: as §1
[34] = Drug metabolism in beagle dog hepatocytes assessed as DPH-124921 metabolite level at 25 uM after 3 hrs by LC-MS/MS analysis; type: ADME, cell-based, Canis lupus familiaris, Hepatocyte; method in brief: as §3

Measured: Drug metabolism

CC[C@@H](C)Nc1nc(C)nc2c(-c3ccc(OC)nc3C)c(C)nn12 [PEXACERFONT]
metabolite_detected: all assays above
